Experimental data published in ChEMBL document CHEMBL4261642, “Design, synthesis, and ex vivo evaluation of a selective inhibitor for retinaldehyde dehydrogenase enzymes” (Bioorg Med Chem, 2018).

What was measured:
[1] = Inhibition of N-terminal His6-tagged recombinant chick RALDH3 expressed in Escherichia coli BL21(DE3) cells using RAL as substrate preincubated for 20 mins followed by substrate addition and measured after 30 mins in presence of NADH by fluorescence assay; parameters: species or system Gallus gallus
In short: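 Purified His-tagged recombinant enzyme in dialysis buffer with 2 mM DTT. Amounts were chick RALDH1 2 μg (0.358 μM), chick RALDH2 0.5 μg (0.091 μM), chick RALDH3 2 μg (0.355 μM) and human RALDH2 1 μg (0.176 μM). Enzyme pre-incubated 20 min at 37°C with 0–10 μM inhibitor in DMSO. Reaction started with final 4 mM NAD+ in pyrophosphate pH 8.2 buffer plus 250 μM retinaldehyde, 30 min at 37°C. NADH read fluorimetrically (Ex/Em 540/590) against a standard curve. Triplicates, 3–5 experiments.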

[2] = biological target: T1, Aldehyde dehydrogenase, mitochondrial (Homo sapiens, UniProt P05091); experiment: Inhibition of N-terminal His6-tagged recombinant human mitochondrial ALDH2 using propionaldehyde as substrate measured after 30 mins in presence of NADH by Morrison's plot analysis
T1 sequence (P05091 whole entry): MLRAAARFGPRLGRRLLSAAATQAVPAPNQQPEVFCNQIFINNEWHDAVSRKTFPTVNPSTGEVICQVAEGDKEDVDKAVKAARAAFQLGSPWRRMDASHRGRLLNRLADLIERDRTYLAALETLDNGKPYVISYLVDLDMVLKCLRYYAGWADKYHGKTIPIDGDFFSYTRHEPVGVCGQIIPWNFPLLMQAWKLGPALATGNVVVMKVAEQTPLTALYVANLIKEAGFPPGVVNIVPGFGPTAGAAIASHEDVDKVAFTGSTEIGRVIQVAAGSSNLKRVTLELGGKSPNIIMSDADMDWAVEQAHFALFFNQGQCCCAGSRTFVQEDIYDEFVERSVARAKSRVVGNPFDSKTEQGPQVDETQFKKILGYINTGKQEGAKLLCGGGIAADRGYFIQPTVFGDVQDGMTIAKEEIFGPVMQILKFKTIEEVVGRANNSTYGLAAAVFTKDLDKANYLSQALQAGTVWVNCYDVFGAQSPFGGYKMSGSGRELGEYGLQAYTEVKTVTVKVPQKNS

[3] = biological target: T2, Retinal dehydrogenase 2 (Gallus gallus) (UniProt O93344); experiment: Inhibition of N-terminal His6-tagged recombinant chick RALDH2 expressed in Escherichia coli BL21(DE3) cells at 25 nM using RAL as substrate assessed as remaining activity preincubated for 20 mins followed by compound washout by ultrafiltration and subsequent addition of substrate and measured after 30 mins in presence of NADH by fluorescence assay (reference value: 100.0 +/- 11.57%)
T2 sequence (whole entry): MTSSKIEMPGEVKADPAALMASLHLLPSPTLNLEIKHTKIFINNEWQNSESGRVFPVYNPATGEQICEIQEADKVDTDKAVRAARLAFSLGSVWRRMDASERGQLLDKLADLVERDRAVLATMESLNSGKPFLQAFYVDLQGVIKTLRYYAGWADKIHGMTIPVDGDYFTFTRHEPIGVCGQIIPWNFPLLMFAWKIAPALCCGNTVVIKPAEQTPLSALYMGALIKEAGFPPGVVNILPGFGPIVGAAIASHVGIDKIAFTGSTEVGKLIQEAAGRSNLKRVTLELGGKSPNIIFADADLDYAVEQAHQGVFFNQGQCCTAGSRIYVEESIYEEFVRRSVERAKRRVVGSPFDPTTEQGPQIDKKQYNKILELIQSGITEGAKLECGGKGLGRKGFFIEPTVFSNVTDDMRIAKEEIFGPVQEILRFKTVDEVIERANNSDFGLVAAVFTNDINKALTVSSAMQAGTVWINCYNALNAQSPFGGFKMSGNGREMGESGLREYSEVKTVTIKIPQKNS
In short: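 Chick RALDH2 (91 nM) pre-incubated 20 min with 0–50 nM inhibitor. Unbound inhibitor removed by ultrafiltration before adding 250 μM retinaldehyde and 4 mM NAD+, 30 min at 37°C. NADH measured fluorimetrically. Activity expressed as % of vehicle. Triplicates; one-way ANOVA with Bonferroni test.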

[4] = biological target: T3, Retinal dehydrogenase 2 (Gallus gallus, UniProt O93344); experiment: Inhibition of N-terminal His6-tagged recombinant chick RALDH2 expressed in Escherichia coli BL21(DE3) cells up to 500 nM using RAL as substrate preincubated up to 40 mins followed by substrate addition and measured after 30 mins in presence of NADH by fluorescence assay
T3 sequence (O93344 whole entry): T2 sequence (whole entry)
In short: (§1)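 Chick RALDH2 pre-incubated 10, 20 and 40 min with 0–500 nM inhibitor, then assayed with retinaldehyde/NAD+ by fluorimetric NADH. kobs taken from linear regression of log % activity remaining versus pre-incubation time. KI and kinact obtained by nonlinear regression of kobs versus inhibitor concentration.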

[5] = test system: HEK293; experiment: Cytotoxicity against doxycycline-inducible chicken RALDH2 expressing HEK293 cells by measuring DNA content after 24 hrs in presence of proteinase K by Pico-green dye-based fluorescence assay; type: functional, cell-based; settings: Homo sapiens, HEK293, 24 h
In short: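 Doxycycline-induced (Dox)RALDH2-eGFP HEK293 cells treated with compound in low-serum DMEM. Homogenate aliquots taken before ultracentrifugation were digested with proteinase K (0.05% w/v in 10 mM EDTA, 0.1 M sodium phosphate pH 6.5) at 60°C overnight. DNA measured by PicoGreen fluorescence. Toxicity curves span 0.01–50 μM over 24 h. Two experiments, n = 5 per concentration.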

[6] = biological target: T2, Retinal dehydrogenase 2 (Gallus gallus); experiment: Inhibition of chick RALDH2 expressed in doxycycline-inducible HEK293 cells assessed as inhibition of ATRA synthesis at 1 uM after 24 hrs in presence of […]; type: cell-based
[7] = biological target: T2, Retinal dehydrogenase 2 (Gallus gallus); experiment: Inhibition of chick RALDH2 expressed in doxycycline-inducible HEK293 cells assessed as inhibition of ATRA synthesis at 2 uM after 24 hrs in presence of ATRA and NAD+; type: cell-based
[8] = biological target: T3, Retinal dehydrogenase 2; experiment: Inhibition of chick RALDH2 expressed in doxycycline-inducible HEK293 cells assessed as inhibition of ATRA synthesis after 24 hrs in presence of […]; type: cell-based
[9] = biological target: T2, Retinal dehydrogenase 2 (Gallus gallus); experiment: Inhibition of RALDH2 in choroidal cytosol fraction from 4 day recovering chick assessed as inhibition of ATRA synthesis at 0.1 to 6 uM pre-incubated for 20 mins followed by […] addition and measured after 30 mins by HPLC analysis
In short: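 Choroid cytosol fractions (100,000 × g supernatant) from 4-day recovering chick eyes pre-incubated 20 min at 37°C with 0.01–6 μM inhibitor or DMSO. Reaction started with 4 mM NAD+ and 25 μM all-trans-retinaldehyde, 30 min at 37°C. ATRA extracted and quantified by reverse-phase HPLC (350 nm, MS). Two experiments, n = 3–5 each.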

[10] = species: Gallus gallus; experiment: Inhibition of N-terminal His6-tagged recombinant chick RALDH3 expressed in Escherichia coli BL21(DE3) cells at 250 nM using RAL as substrate assessed as Km preincubated for 20 mins followed by substrate addition and measured after 30 mins in presence of NADH by fluorescence assay (reference value: 84.45 +/- 30.99 microM)
[11] = biological target: T2, Retinal dehydrogenase 2 (Gallus gallus); experiment: Inhibition of N-terminal His6-tagged recombinant chick RALDH2 expressed in Escherichia coli BL21(DE3) cells up to 500 nM using RAL as substrate assessed as Kinact/Ki ratio preincubated up to 40 mins followed by substrate addition and measured after 30 mins in presence of NADH by fluorescence assay; in short: as §1

- IC50 [1]: 0.161 µM
- Ki [2]: Not Active
- Activity [3]: 33%
- Ki [4]: 0.128 µM
- inhibition [6]: 92%
- inhibition [7]: 93%
- IC50 [8]: 0.187 µM
- inhibition [9]: 70 to 96%
- Ratio [11]: 124000 M⁻¹ min⁻¹
Structure (SMILES): CC1=C(/C=C/C(C)=C/C=C/C(C)=C/C(=O)C(Cl)Cl)C(C)(C)CCC1
- IC50 [5]: 2.94 µM
- Km [10]: 46.1 µM
